Reference: ChEMBL document CHEMBL2177092, “Phosphoramidate ProTides of the anticancer agent FUDR successfully deliver the preformed bioactive monophosphate in cells and confer advantage over the parent nucleoside” (J Med Chem, 2011)
Each block holds one molecule with its values, some of them ahead of it.

Tests used:
L1210 [1] = experiment: Ratio of IC50 for Mycoplasma hyorhinis-infected mouse L1210 cells to IC50 for mouse L1210/0 cells after 48 hrs by cell counting; assay type: functional
Outline: (§1)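 Murine L1210/0 cells were compared with L1210/TK cells, selected for resistance to 5-bromo-2'-dUrd, and with L1210.Hyor cells, chronically infected with Mycoplasma hyorhinis. Cells were grown in DMEM with 10% FBS, 10 mM Hepes and 1 mM pyruvate at 37 °C and 5% CO2, then seeded at 60 000 cells/well with compound. They were Coulter-counted after 48 h. […] Mean of 2–4 experiments.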

L1210 [2] = experiment: Cytostatic activity against Mycoplasma hyorhinis-infected mouse L1210 cells after 48 hrs by cell counting; assay type: functional, cell-based; conditions: L1210, 48 h
Outline: (§2)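 Suspension leukemia cells in DMEM with 10% FBS, 10 mM Hepes and 1 mM sodium pyruvate at 37 °C under 5% CO2. Seeded at 60 000 cells/well with graded compound levels. Grown 48 h (L1210) or 72 h (CEM), then counted by Coulter counter. Mean ± SD of two to four independent experiments.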

L1210 [3] = experiment: Ratio of FUDR IC50 to compound IC50 for thymidine-kinase deficient mouse L1210 cells after 48 hrs by cell counting; assay type: functional
HeLa [4] = experiment: Cytostatic activity against human HeLa cells […] by cell counting; assay type: functional, cell-based
HeLa [5] = experiment: Cytostatic activity against thymidine-kinase deficient human HeLa cells […]; assay type: functional, cell-based
CCRF-CEM [6] = experiment: Cytostatic activity against thymidine-kinase deficient human CEM cells after 72 hrs by cell counting; assay type: functional, cell-based; outline: as §2
CCRF-CEM [7] = experiment: Cytostatic activity against human CEM/0 cells after 72 hrs by cell counting; assay type: functional, cell-based
Outline: (§3)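 Suspension leukemia cells in DMEM with 10% FBS, 10 mM Hepes and 1 mM sodium pyruvate at 37 °C under 5% CO2. Seeded at 60 000 cells/well with graded compound levels. Grown 48 h (L1210) or 72 h (CEM), then counted by Coulter counter. […] Mean ± SD of two to four independent experiments.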

[8] = Cytostatic activity against mouse L1210/0 cells after 48 hrs by cell counting; assay type: functional, cell-based; conditions: L1210/0, 48 h; outline: as §2
L1210 [9] = experiment: Cytostatic activity against thymidine-kinase deficient mouse L1210 cells after 48 hrs by cell counting; assay type: functional, cell-based; conditions: L1210, 48 h; outline: as §2
[10] = Hydrolytic stability in aqueous buffer at pH 8 at 4.5 mg measured every 12 mins over 14 hrs by [31P]NMR spectroscopy; assay type: physicochemical; conditions: pH 8, 14 h
Outline: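 Compound (4.5 mg) in methanol-d4 with pH 8 buffer (0.1 M Na2HPO4 adjusted with 0.1 M HCl). In situ 31P NMR (202 MHz) at 37 °C, spectra recorded every 12 min over 14 h.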

[11] = Hydrolytic stability in aqueous buffer at pH 1 at 2.6 mg measured every 12 mins over 14 hrs by [31P]NMR spectroscopy; assay type: physicochemical; conditions: pH 1, 14 h
Outline: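 Compound (2.6 mg) in methanol-d4 with pH 1 buffer made from equal parts 0.2 M HCl and 0.2 M KCl. 31P NMR at 37 °C, spectra recorded every 12 min over 14 h.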

CCRF-CEM [12] = experiment: Ratio of IC50 for human CEM cells expressing human ENT1 transporter in presence of NBMPR to IC50 for human CEM cells expressing human ENT1 transporter; assay type: functional
Outline: (§4)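 Human T-lymphocyte CEM cells with (CEM/hEnt-1) or lacking (CEM/hEnt-0) the hENT1 transporter were seeded at 60 000 cells/well with graded compound concentrations. Transporter-inhibition runs added dipyridamole (10 μM) or NBMPR (10 μM) to CEM/hEnt-1 cells. […] Ratios are formed against untreated CEM/hEnt-1 IC50. Mean of 2–4 experiments.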

CCRF-CEM [13] = experiment: Ratio of IC50 for human CEM cells expressing human ENT1 transporter in presence of dipyridamole to IC50 for human CEM cells expressing human ENT1 transporter; assay type: functional; outline: as §4
CCRF-CEM [14] = experiment: Ratio of IC50 for ENT1 transporter-deficient human CEM cells to IC50 for human CEM cells expressing human ENT1 transporter after 72 hrs by cell counting; assay type: functional; outline: as §4
CCRF-CEM [15] = experiment: Cytostatic activity against human CEM cells expressing human ENT1 transporter after 72 hrs by cell counting in presence of NBMPR; assay type: functional, cell-based
Outline: (§5)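 CEM/hEnt-1 cells with 10 μM dipyridamole or 10 μM NBMPR added alongside graded compound levels, in DMEM with 10% FBS, 10 mM Hepes and 1 mM sodium pyruvate at 37 °C under 5% CO2. Seeded at 60 000 cells/well, counted by Coulter counter after 3 days.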

CCRF-CEM [16] = experiment: Cytostatic activity against human CEM cells expressing human ENT1 transporter after 72 hrs by cell counting in presence of dipyridamole; assay type: functional, cell-based; outline: as §5
CCRF-CEM [17] = experiment: Cytostatic activity against human CEM cells expressing human ENT1 transporter after 72 hrs by cell counting; assay type: functional, cell-based; outline: as §3
CCRF-CEM [18] = experiment: Cytostatic activity against ENT1 transporter-deficient human CEM cells after 72 hrs by cell counting; assay type: functional, cell-based; outline: as §3
[19] = Stability of the compound in potassium phosphate buffer at pH 7.4 assessed as E.coli thymidine phosphorylase-mediated release of 5-FU after 5 mins by [19F] NMR spectroscopy; assay type: ADME; conditions: pH 7.4, 5 min
Outline: (§6)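 Compound (6.0 mg) in methanol-d4 plus 300 mM potassium phosphate buffer pH 7.4. […] 19F NMR recorded at 5 min, 14 h and 72 h at 25 °C, with 5-FU identified by its signal near δF 169.50 ppm.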

[20] = Stability of the compound in potassium phosphate buffer at pH 7.4 assessed as E.coli thymidine phosphorylase-mediated release of 5-FU after 14 to 72 hrs by [19F] NMR spectroscopy; assay type: ADME; outline: as §6
L1210 [21] = experiment: Ratio of IC50 for thymidine-kinase deficient mouse L1210 cells to IC50 for mouse L1210/0 cells after 48 hrs by cell counting; assay type: functional; outline: as §1
HeLa [22] = experiment: Ratio of IC50 for thymidine-kinase deficient human HeLa cells to IC50 for human HeLa cells by cell counting

IC50 (L1210 [2]): 40 nM | IC50 (HeLa [4]): 180 nM | IC50 (HeLa [5]): 5900 nM | IC50 (CCRF-CEM [6]): 1200 nM | IC50 (CCRF-CEM [7]): 170 nM | IC50 [8]: 32 nM | IC50 (L1210 [9]): 140 nM
Structure (SMILES): C[C@H](NP(=O)(OC[C@H]1O[C@@H](n2cc(F)c(=O)[nH]c2=O)C[C@@H]1O)Oc1ccccc1)C(=O)OC1CCCCC1 (mixture of isomers)
Ratio IC50 (L1210 [1]): 1.25 | Ratio IC50 (L1210 [3]): 21

Structure (SMILES): C[C@H](NP(=O)(OC[C@H]1O[C@@H](n2cc(F)c(=O)[nH]c2=O)C[C@@H]1O)Oc1ccccc1)C(=O)OCc1ccccc1 (mixture of isomers)
Stability [10]: Stable | Stability [11]: Stable | Ratio IC50 (CCRF-CEM [12]): 2 | Ratio IC50 (CCRF-CEM [13]): 2 | Ratio IC50 (CCRF-CEM [14]): 7 | IC50 (CCRF-CEM [15]): 720 nM | IC50 (CCRF-CEM [16]): 660 nM | IC50 (CCRF-CEM [17]): 130 nM | IC50 (CCRF-CEM [18]): 1400 nM | Ratio IC50 (L1210 [1]): 5.8 | IC50 (L1210 [2]): 150 nM | Stability [19]: Stable | Stability [20]: Stable | IC50 (HeLa [4]): 130 nM | IC50 (HeLa [5]): 19000 nM | IC50 (CCRF-CEM [6]): 22000 nM | IC50 (CCRF-CEM [7]): 180 nM | IC50 [8]: 26 nM | IC50 (L1210 [9]): 13000 nM

Structure (SMILES): COC(=O)[C@H](C)NP(=O)(OC[C@H]1O[C@@H](n2cc(F)c(=O)[nH]c2=O)C[C@@H]1O)Oc1ccccc1 (mixture of isomers)
Ratio IC50 (L1210 [1]): 22 | IC50 (L1210 [2]): 870 nM | Ratio IC50 (L1210 [21]): 2000 | IC50 (HeLa [4]): 280 nM | IC50 (HeLa [5]): 4700 nM | IC50 (CCRF-CEM [6]): 35000 nM | IC50 (CCRF-CEM [7]): 700 nM | IC50 [8]: 40 nM | IC50 (L1210 [9]): 41000 nM | Ratio IC50 (HeLa [22]): 15
